Data taken from ChEMBL document CHEMBL5329149, “Identification of macrocyclic peptides which activate bacterial cylindrical proteases” (RSC Med Chem, 2023).
Values belong to the molecule of their own block, whether it stands above or below them. The source made the active and inactive calls. The calls are words filed in the database; no cut-off is given here. Starred links: 1 amine or outer side, 2 acyl side, 3 side chain; linkers in the order of their positions; H or OH if unused. Positions of bridges follow the written chain, without caps; N, C: chain ends. Non-standard residues stand in square brackets, D forms with d. Residues, ends and D or L forms follow the SMILES beside them. *: point of attachment. Phe(3,5-F2) = N[C@@H](Cc1cc(F)cc(F)c1)C(=O)O; X1 = CN(CC(=O)O)c1nc(CC[*:1])cc(CC[*:2])n1; CH2COCH2 = O=C(C[*:1])C[*:2]; Cam = NC(=O)C*

What was measured:
[1] = molecular target: T1, ATP-dependent Clp protease proteolytic subunit (Staphylococcus aureus (strain NCTC 8325)) (UniProt Q2G036); experiment: Activation of Staphylococcus aureus ClpP assessed as FtsZ digestion at 200 uM incubated for 24 hrs by densitometric analysis; details: filed as activator
T1 sequence (whole entry): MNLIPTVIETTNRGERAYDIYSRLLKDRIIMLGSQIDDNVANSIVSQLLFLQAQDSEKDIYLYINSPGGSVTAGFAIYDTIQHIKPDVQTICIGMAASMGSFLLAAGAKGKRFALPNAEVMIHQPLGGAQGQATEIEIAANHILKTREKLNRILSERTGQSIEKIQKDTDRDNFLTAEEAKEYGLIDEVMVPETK
Outline: (§1)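 Strep-tagged S. aureus ClpP (1.0 µM, expressed in ClpP-deficient E. coli SG1146a) digesting S. aureus FtsZ (4.0 µM, final) with ligand at 37 °C, under the same conditions as the beta-casein assay. Timed aliquots were quenched with SDS loading buffer and heated, then resolved by SDS-PAGE, Coomassie-stained and quantified by densitometry. ≥3 independent experiments.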

[2] = molecular target: T1, ATP-dependent Clp protease proteolytic subunit (Staphylococcus aureus (strain NCTC 8325)); experiment: Activation of Staphylococcus aureus ClpP assessed as beta-casein digestion using beta-casein/FITC casein as substrate at 200 uM incubated for 24 hrs; details: filed as activator
Outline: (§2)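 Purified ClpP (1.0 µM, final) was incubated with bovine beta-casein (5.0 µM or 3 µM) and ligand at 37 °C, in 100 mM Tris-HCl pH 7.6 with 100 mM KCl or 100 mM HEPES pH 7 with 150 mM NaCl. Timed aliquots were quenched in SDS loading buffer at 90 °C for 5 min, run on SDS-PAGE, stained with Coomassie and quantified by densitometry. ≥3 independent experiments.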

[3] = molecular target: T1, ATP-dependent Clp protease proteolytic subunit (Staphylococcus aureus (strain NCTC 8325)); experiment: Induction of tetra-decameric form of Staphylococcus aureus ClpP stabilization in Tris-HCl
Outline: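 S. aureus ClpP (1 mg/mL) incubated overnight at 32 °C with or without ligands (200 µM, DMSO as blank) in destabilizing buffer (100 mM Tris-HCl pH 7.6, 100 mM KCl). Oligomeric state then analysed by gel filtration on a pre-equilibrated Superdex 200 Increase 10/300 column, tetradecamer versus heptamer.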

[4] = molecular target: ATP-dependent Clp protease proteolytic subunit (Escherichia coli (strain K12)) (UniProt P0A6G7); experiment: Activation of Escherichia coli ClpP assessed as increase in fluorescence intensity using beta-casein/FITC casein as substrate at 200 uM incubated for 24 hrs
Outline: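 E. coli ClpP (0.5 µM, His-tagged, expressed in E. coli C41(DE3)) with FITC-casein (1.8 µM) plus bovine beta-casein (4.8 µM), final concentrations. Ligands at 200 µM in 100 mM Tris-HCl pH 7.6, 100 mM KCl, 24 h at 37 °C. Fluorescence read at ex 483/em 530 nm, mean of DMSO wells subtracted. Run in parallel without ClpP to exclude false positives. Duplicates, ≥2 independent experiments, mean ± SD.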

[5] = molecular target: ATP-dependent Clp protease proteolytic subunit (Escherichia coli (strain K12)) (UniProt P0A6G7); experiment: Activation of Escherichia coli ClpP assessed as beta-casein digestion using beta-casein/FITC casein as substrate at 200 uM incubated for 24 hrs by SDS-PAGE analysis; details: filed as activator; outline: as §2
[6] = molecular target: T1, ATP-dependent Clp protease proteolytic subunit (Staphylococcus aureus (strain NCTC 8325)); experiment: Activation of Staphylococcus aureus ClpP assessed as FtsZ digestion at 10 uM incubated for 24 hrs by densitometric analysis; details: filed as activator; outline: as §1
[7] = molecular target: T1, ATP-dependent Clp protease proteolytic subunit (Staphylococcus aureus (strain NCTC 8325)); experiment: Activation of Staphylococcus aureus ClpP assessed as beta-casein digestion using beta-casein/FITC casein as substrate at 10 uM incubated for 24 hrs; details: filed as activator; outline: as §2
[8] = molecular target: T2, ATP-dependent Clp protease proteolytic subunit (Staphylococcus aureus (strain NCTC 8325), UniProt Q2G036); experiment: Activation of Staphylococcus aureus ClpP assessed as beta-casein digestion using beta-casein/FITC casein as substrate incubated for 24 hrs
T2 sequence (Q2G036 whole entry): T1 sequence (whole entry)

ATP-dependent Clp protease proteolytic subunit (Escherichia coli (strain K12)), sequence (P0A6G7 whole entry): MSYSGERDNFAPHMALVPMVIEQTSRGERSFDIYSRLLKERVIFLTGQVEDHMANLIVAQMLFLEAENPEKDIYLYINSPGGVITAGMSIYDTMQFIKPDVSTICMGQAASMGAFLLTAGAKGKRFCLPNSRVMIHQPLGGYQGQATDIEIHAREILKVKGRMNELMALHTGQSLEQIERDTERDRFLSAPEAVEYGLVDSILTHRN

Activity [1]: Active
Activity [2]: Active
Activity [3]: Active
Structure (SMILES): CCCC/C=C/C(=O)N[C@@H](Cc1cc(F)cc(F)c1)C(=O)OC

Activity [4]: inactive
Structure (SMILES): CC[C@H](C)[C@@H]1NC(=O)CNC(=O)[C@@H](NC(C)=O)CSCC(=O)CSC[C@@H](C(N)=O)NC(=O)CNC(=O)[C@@H](Cc2ccccc2)NC(=O)CNC1=O

Structure (SMILES): CC[C@H](C)[C@@H]1NC(=O)CNC(=O)[C@@H](NC(C)=O)CSCC(=O)CSC[C@@H](C(N)=O)NC(=O)CNC(=O)[C@H](Cc2ccccc2)NC(=O)CNC1=O
Activity [1]: Active
Activity [2]: Active
Activity [5]: Active

Activity [4]: inactive
Structure (SMILES): CC[C@H](C)[C@@H]1NC(=O)CNC(=O)[C@H](NC(C)=O)CSCC(=O)CSC[C@@H](C(N)=O)NC(=O)CNC(=O)[C@H](C)NC(=O)CNC1=O

Structure (SMILES): C[C@@H]1C[C@H]2C(=O)OC[C@H](NC(=O)[C@H](Cc3cc(F)cc(F)c3)NC(=O)CCC3CCCCC3)C(=O)N3CCC[C@H]3C(=O)N3CCCC[C@H]3C(=O)N[C@@H](C)C(=O)N2C1
Activity [6]: Active
Activity [3]: Active
Activity [7]: Active

Activity [4]: inactive
Structure (SMILES): CC[C@H](C)[C@H](NC(=O)CNC(=O)[C@H](CSCC(N)=O)NC(C)=O)C(=O)NCC(=O)N[C@@H](Cc1ccccc1)C(=O)NCC(=O)N[C@@H](C)C(=O)N[C@@H](CSCC(N)=O)C(N)=O (Ac-C(Cam)GIGFGAC(Cam)-NH2)

Activity [4]: inactive
Structure (SMILES): CC[C@H](C)[C@H](NC(=O)CNC(=O)[C@H](CSCC(N)=O)NC(C)=O)C(=O)NCC(=O)N[C@@H](Cc1ccccc1)C(=O)NCC(=O)N[C@@H](C)C(=O)N[C@H](C(=O)N[C@@H](CSCC(N)=O)C(N)=O)[C@@H](C)O (Ac-C(Cam)GIGFGATC(Cam)-NH2)

Activity [4]: inactive
Structure (SMILES): CC[C@H](C)[C@H](NC(=O)CNC(=O)[C@H](CSCC(N)=O)NC(C)=O)C(=O)NCC(=O)N[C@@H](Cc1ccccc1)C(=O)NCC(=O)N[C@@H](CSCC(N)=O)C(N)=O (Ac-C(Cam)GIGFGC(Cam)-NH2)

Activity [4]: inactive
Structure (SMILES): CC[C@H](C)[C@H](NC(=O)CNC(=O)[C@H](CSCC(N)=O)NC(C)=O)C(=O)NCC(=O)N[C@@H](Cc1cc(F)cc(F)c1)C(=O)NCC(=O)N[C@@H](CSCC(N)=O)C(N)=O (Ac-C(Cam)GIG[Phe(3,5-F2)]GC(Cam)-NH2)

Activity [4]: inactive
Structure (SMILES): CC[C@H](C)[C@H](NC(=O)[C@H](CSCC(N)=O)NC(C)=O)C(=O)NCC(=O)N[C@@H](Cc1ccccc1)C(=O)NCC(=O)N[C@@H](C)C(=O)N[C@@H](CSCC(N)=O)C(N)=O (Ac-C(Cam)IGFGAC(Cam)-NH2)

Activity [4]: inactive
Structure (SMILES): CC[C@H](C)[C@H](NC(=O)[C@H](CSCC(N)=O)NC(C)=O)C(=O)NCC(=O)N[C@@H](Cc1ccccc1)C(=O)NCC(=O)N[C@@H](C)C(=O)N[C@H](C(=O)N[C@@H](CSCC(N)=O)C(N)=O)[C@@H](C)O (Ac-C(Cam)IGFGATC(Cam)-NH2)

Activity [4]: inactive
Structure (SMILES): CC[C@H](C)[C@H](NC(=O)[C@H](CSCC(N)=O)NC(C)=O)C(=O)NCC(=O)N[C@@H](Cc1ccccc1)C(=O)NCC(=O)N[C@@H](CSCC(N)=O)C(N)=O (Ac-C(Cam)IGFGC(Cam)-NH2)

Structure (SMILES): CC[C@H](C)[C@@H]1NC(=O)CNC(=O)[C@@H](NC(C)=O)CSCC(=O)CSC[C@@H](C(N)=O)NC(=O)CNC(=O)[C@H](Cc2cc(F)cc(F)c2)NC(=O)CNC1=O (Ac-CGIG[Phe(3,5-F2)]GC-NH2; linker 1-7 via CH2COCH2)
Activity ([4]; filed as activator): Active
EC50 [8]: 41 µM
Activity [1]: Active
Activity [2]: Active
Activity [5]: Active

Activity [4]: inactive
Structure (SMILES): CC[C@H](C)[C@@H]1NC(=O)CNC(=O)[C@@H](NC(C)=O)CSCCc2cc(nc(N(C)CC(=O)O)n2)CCSC[C@@H](C(N)=O)NC(=O)CNC(=O)[C@H](Cc2cc(F)cc(F)c2)NC(=O)CNC1=O (Ac-CGIG[Phe(3,5-F2)]GC-NH2; linker 1-7 via X1)
